Experimental data: ChEMBL document CHEMBL4680101, “Discovery and Optimization of Allosteric Inhibitors of Mutant Isocitrate Dehydrogenase 1 (R132H IDH1) Displaying Activity in Human Acute Myeloid Leukemia Cells” (J Med Chem, 2016)
pIC50: −log10 of the molar value. Where “and” joins values, the source holds several entries; their conditions need not be identical. Equal entries are not always repeated. Blank lines part the entries; values can stand above or below the compound they belong to. Calls of active or inactive are those of the source. No cut-off for these calls is given here.

Legend:
[1] = biological target: T1, Isocitrate dehydrogenase [NADP] cytoplasmic (Homo sapiens, UniProt O75874, R132H); test: Allosteric inhibition of IDH1 R132H mutant (unknown origin) expressed in HEK293T cells assessed as reduction in 2-HG production incubated for 48 hrs by LC-MS/MS analysis; type: cell-based
Method in brief: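 HEK293T cells reverse-transfected with pcDNA3.1 IDH1 R132H (Lipofectamine 2000), 6 h at 37 °C in 1% FBS plating medium, then assay medium. Compound added in DMSO (0.15% final), 48 h at 37 °C. Medium 2-HG quantified by HILIC LC-MS/MS with D3-2-HG internal standard, normalised to Hoechst nuclear count. Mean of two biological replicates.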
Target sequence in this assay (O75874 2-414 R132H limits assumed): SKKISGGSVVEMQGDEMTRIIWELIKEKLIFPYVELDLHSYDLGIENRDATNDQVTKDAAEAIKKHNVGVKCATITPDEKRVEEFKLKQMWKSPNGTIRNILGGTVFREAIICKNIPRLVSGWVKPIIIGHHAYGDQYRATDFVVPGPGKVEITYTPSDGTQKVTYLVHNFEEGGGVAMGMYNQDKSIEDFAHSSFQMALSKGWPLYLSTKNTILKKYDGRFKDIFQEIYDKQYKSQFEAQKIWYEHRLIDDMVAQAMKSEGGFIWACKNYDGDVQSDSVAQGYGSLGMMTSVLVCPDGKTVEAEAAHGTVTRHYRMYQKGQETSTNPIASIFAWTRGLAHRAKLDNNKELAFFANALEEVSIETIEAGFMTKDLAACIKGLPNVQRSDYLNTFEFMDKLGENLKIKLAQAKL

HeLa = test: Cytotoxicity in human HeLa cells; type: cell-based
[2] = biological target: T1, Isocitrate dehydrogenase [NADP] cytoplasmic; test: Inhibition of IDH1 R132H mutant (unknown origin) using alpha-ketoglutarate and NADPH incubated for 60 mins by fluorescence based assay
Target sequence in this assay (O75874 2-414 R132H limits assumed): as above

[3] = biological target: T2, Isocitrate dehydrogenase [NADP] cytoplasmic (Homo sapiens, UniProt O75874); test: Inhibition of wild type IDH1 (unknown origin) using alpha-ketoglutarate and NADPH incubated for 30 mins by fluorescence based assay
T2 sequence (O75874 whole entry): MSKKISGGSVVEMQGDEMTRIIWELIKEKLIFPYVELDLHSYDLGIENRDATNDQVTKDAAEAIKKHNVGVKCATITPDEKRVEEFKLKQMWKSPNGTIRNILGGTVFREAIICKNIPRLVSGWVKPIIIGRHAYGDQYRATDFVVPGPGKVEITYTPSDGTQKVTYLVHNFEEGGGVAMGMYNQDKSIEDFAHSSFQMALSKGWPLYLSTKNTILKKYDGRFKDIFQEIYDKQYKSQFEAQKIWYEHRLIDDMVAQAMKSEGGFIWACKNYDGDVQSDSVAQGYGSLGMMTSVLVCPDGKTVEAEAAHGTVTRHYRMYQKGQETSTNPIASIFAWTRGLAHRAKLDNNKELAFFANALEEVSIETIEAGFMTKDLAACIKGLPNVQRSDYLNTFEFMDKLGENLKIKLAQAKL

Leukemic blast cell [4] = test: Induction of myeloid differentiation in human primary AML blast cells from patient with wild type IDH1 assessed as up-regulation of CD15 at 1 times to 8 times IC50 incubated for 14 days by flow cytometry; type: functional, tissue-based; conditions: time 14.0 day
Method in brief: (§1)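 Primary AML cells (≥80% blasts), 2 x 10^4 per condition in methylcellulose with cytokines (IL-3, IL-6, IL-11, FLT3L, SCF, TPO, G-CSF, EPO). Compound at 1x, 4x, 8x cellular IC50 or DMSO (1:1000), 14 days at 37 °C. Recovered cells stained for CD11b, CD15 and CD117, ≥30 min at 4 °C, read by flow cytometry.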

Leukemic blast cell [5] = test: Induction of myeloid differentiation in human primary AML blast cells from patient with IDH1 R132H mutation assessed as induction of mature cellular morphology at 1 times to 8 times IC50 incubated for 14 days by cytospin based analysis; type: functional, tissue-based; conditions: time 14.0 day
Method in brief: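 Primary IDH1 R132H AML cells in cytokine-supplemented methylcellulose with compound or DMSO vehicle for 14 days. Cells recovered by dilution in PBS and centrifugation, then examined on cytospin preparations for morphology.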

[6] = Effect on cell differentiation in human THP-1 cells; type: ADME, cell-based
Leukemic blast cell [7] = test: Induction of myeloid differentiation in human primary AML blast cells from patient with IDH1 R132H mutation assessed as up-regulation of CD11b at 1 times to 8 times IC50 incubated for 14 days by flow cytometry; type: functional, tissue-based; conditions: time 14.0 day; method in brief: as §1
[8] = biological target: Isocitrate dehydrogenase [NADP] cytoplasmic (Homo sapiens, UniProt O75874, R132C); test: Inhibition of IDH1 R132C mutant (unknown origin) using alpha-ketoglutarate and NADPH incubated for 30 mins by fluorescence based assay
Sequence of Isocitrate dehydrogenase [NADP] cytoplasmic (Homo sapiens, UniProt O75874, R132C) (O75874 2-414 R132C limits assumed): as the sequence (O75874 2-414 R132H limits assumed) above, with H131C counted along it
Method in brief: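 IDH1 R132C (100 nM) in 20 mM Tris pH 7.5, 10 mM MgCl2, 150 mM NaCl, 0.03% BSA with 0.5 mM α-ketoglutarate and 50 µM NADPH. Reaction 30 min at 26 °C. NADPH consumption read via diaphorase/resazurin coupling, resorufin fluorescence Ex544/Em590.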

Leukemic blast cell [9] = test: Induction of myeloid differentiation in human primary AML blast cells from patient with wild type IDH1 assessed as increase in clonogenic activity at 1 times to 8 times IC50 incubated for 14 days by cytospin based analysis; type: functional, tissue-based; conditions: time 14.0 day
Method in brief: (§2)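 Primary AML cells (≥80% blasts) seeded at 2 x 10^4 per condition in cytokine-supplemented methylcellulose with compound or DMSO vehicle (1:1000), 37 °C, 5% CO2. Colonies scored and counted after 14 days, expressed relative to vehicle control. Three independent experiments, mean ± standard error.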

Leukemic blast cell [10] = test: Induction of myeloid differentiation in human primary AML blast cells from patient with wild type IDH1 assessed as down-regulation of CD117 at 1 times to 8 times IC50 incubated for 14 days by flow cytometry; type: functional, tissue-based; conditions: time 14.0 day; method in brief: as §1
Leukemic blast cell [11] = test: Induction of myeloid differentiation in human primary AML blast cells from patient with IDH1 R132H mutation assessed as increase in clonogenic activity at 1 times to 8 times IC50 incubated for 14 days by cytospin based analysis; type: functional, tissue-based; conditions: time 14.0 day; method in brief: as §2
[12] = biological target: Glucose-6-phosphate 1-dehydrogenase (Homo sapiens, UniProt P11413); test: Inhibition of wild type G6PD (unknown origin) using glucose-6-phosphate and NADP incubated for 30 mins by fluorescence based assay
Sequence of Glucose-6-phosphate 1-dehydrogenase (P11413 whole entry): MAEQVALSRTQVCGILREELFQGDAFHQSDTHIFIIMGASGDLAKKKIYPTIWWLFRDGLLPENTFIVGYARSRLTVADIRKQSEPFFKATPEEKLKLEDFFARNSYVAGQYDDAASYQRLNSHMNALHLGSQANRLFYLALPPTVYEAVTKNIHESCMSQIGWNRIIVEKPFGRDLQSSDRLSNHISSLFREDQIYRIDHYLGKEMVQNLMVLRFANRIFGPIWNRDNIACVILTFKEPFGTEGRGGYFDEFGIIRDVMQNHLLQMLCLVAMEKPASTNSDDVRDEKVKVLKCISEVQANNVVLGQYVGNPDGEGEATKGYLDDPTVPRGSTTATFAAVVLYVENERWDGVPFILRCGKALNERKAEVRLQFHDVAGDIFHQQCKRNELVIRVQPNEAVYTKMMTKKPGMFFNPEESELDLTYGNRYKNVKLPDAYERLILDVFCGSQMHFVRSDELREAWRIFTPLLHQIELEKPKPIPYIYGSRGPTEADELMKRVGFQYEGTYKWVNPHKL

[13] = test system: Isocitrate dehydrogenase [NADP] cytoplasmic (Homo sapiens), O75874 [R132H]; test: Allosteric inhibition of Myc-tagged IDH1 R132H mutant (unknown origin) expressed in human THP-1 cells assessed as inhibition of 2-HG production at >=10 uM incubated for 5 days in presence of doxycycline by LC-MS/MS analysis; type: cell-based; conditions: filed as negative allosteric modulator, dose microM >=10, time 5.0 day
Sequence of Isocitrate dehydrogenase [NADP] cytoplasmic (Homo sapiens), O75874 [R132H] (O75874 whole entry R132H): as the sequence (O75874 whole entry) above, with R132H counted along it
Method in brief: (§3)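 THP1 cells carrying doxycycline-inducible Myc-tagged IDH1 R132H (lentiviral, blasticidin-selected) cultured 5 days with doxycycline and compound. 2-HG measured by HILIC LC-MS/MS after solid-phase extraction, D3-2-HG internal standard, against a medium-spiked standard curve. Mean of two biological replicates.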

[14] = biological target: 11-beta-hydroxysteroid dehydrogenase 1 (Homo sapiens, UniProt P28845); test: Inhibition of active recombinant human N-terminal His-tagged 11-betaHSD1 expressed in Escherichia coli using cortisone, NADPH and glucose-6-phosphate incubated for 2 hrs by glucose-6-phosphate dehydrogenase based coupled HTRF immuno-competitive assay
Sequence of 11-beta-hydroxysteroid dehydrogenase 1 (P28845 whole entry): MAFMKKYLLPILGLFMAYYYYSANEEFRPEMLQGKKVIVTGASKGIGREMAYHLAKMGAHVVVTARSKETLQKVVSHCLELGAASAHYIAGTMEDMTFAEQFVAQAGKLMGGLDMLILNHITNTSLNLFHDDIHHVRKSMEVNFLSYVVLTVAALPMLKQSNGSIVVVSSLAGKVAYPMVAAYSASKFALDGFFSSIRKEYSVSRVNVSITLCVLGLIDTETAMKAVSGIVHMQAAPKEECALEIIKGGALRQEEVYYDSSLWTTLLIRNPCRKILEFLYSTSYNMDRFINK
Method in brief: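 Coupled HTRF immuno-competitive assay: 11β-HSD1 (1.5 µg/ml) in 100 mM potassium phosphate pH 7.6 with 160 nM cortisone, 1 mM EDTA, 1 mM glucose-6-phosphate and 12.5 µg/ml G6PD, started with 0.1 mM NADPH. Reaction 30 min at 37 °C, stopped with glycyrrhetinic acid in cortisol-d2, then anti-cortisol cryptate for 2 h at room temperature. TR-FRET read-out.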

[15] = biological target: T1, Isocitrate dehydrogenase [NADP] cytoplasmic; test: (§4) Allosteric inhibition of Myc-tagged IDH1 R132H mutant (unknown origin) expressed in human THP-1 cells assessed as inhibition of 2-HG production incubated for 5 days in presence of doxycycline by LC-MS/MS analysis; type: cell-based; method in brief: as §3
Target sequence in this assay (O75874 whole entry R132H): as the sequence (O75874 whole entry) above, with R132H counted along it

[16] = test system: Isocitrate dehydrogenase [NADP] cytoplasmic (Homo sapiens), O75874 [R132H]; test: as §4; type: cell-based; conditions: filed as negative allosteric modulator, time 5.0 day; method in brief: as §3
THP-1 = test: Effect on cell proliferation in human THP-1 cells; type: ADME, cell-based
[17] = biological target: T2, Isocitrate dehydrogenase [NADP] cytoplasmic; test: Inhibition of wild type IDH1 (unknown origin) using isocitrate and NADP incubated for 30 mins by fluorescence based assay
[18] = biological target: T3, Isocitrate dehydrogenase [NADP], mitochondrial (Homo sapiens, UniProt P48735); test: Inhibition of wild type IDH2 (unknown origin) using isocitrate and NADP incubated for 60 mins by fluorescence based assay
T3 sequence (P48735 whole entry): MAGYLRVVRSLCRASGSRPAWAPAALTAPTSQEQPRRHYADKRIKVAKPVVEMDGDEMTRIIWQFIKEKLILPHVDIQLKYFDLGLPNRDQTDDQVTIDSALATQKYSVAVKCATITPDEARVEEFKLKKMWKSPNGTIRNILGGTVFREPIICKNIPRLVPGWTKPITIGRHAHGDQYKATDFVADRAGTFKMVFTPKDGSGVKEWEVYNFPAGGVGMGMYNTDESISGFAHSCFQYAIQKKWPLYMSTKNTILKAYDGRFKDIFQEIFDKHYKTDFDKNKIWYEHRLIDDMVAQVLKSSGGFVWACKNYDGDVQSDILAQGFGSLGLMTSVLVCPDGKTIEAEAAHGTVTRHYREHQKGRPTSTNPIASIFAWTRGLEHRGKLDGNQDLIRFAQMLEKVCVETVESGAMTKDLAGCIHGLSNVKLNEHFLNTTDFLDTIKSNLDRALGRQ

Leukemic blast cell [19] = test: Induction of myeloid differentiation in human primary AML blast cells from patient with IDH1 R132H mutation assessed as down-regulation of CD117 at 1 times to 8 times IC50 incubated for 14 days by flow cytometry; type: functional, tissue-based; conditions: time 14.0 day; method in brief: as §1
Leukemic blast cell [20] = test: Induction of myeloid differentiation in human primary AML blast cells from patient with wild type IDH1 assessed as up-regulation of CD11b at 1 times to 8 times IC50 incubated for 14 days by flow cytometry; type: functional, tissue-based; conditions: time 14.0 day; method in brief: as §1
Leukemic blast cell [21] = test: Induction of myeloid differentiation in human primary AML blast cells from patient with IDH1 R132H mutation assessed as up-regulation of CD15 at 1 times to 8 times IC50 incubated for 14 days by flow cytometry; type: functional, tissue-based; conditions: time 14.0 day; method in brief: as §1

pIC50 [1]: < 4.52
pIC50 [2]: < 4.30
Structure (SMILES): COc1nc(N2CCC[C@@H](CC(=O)O)C2)ccc1C(=O)NC1CCCCC1
pIC50 (HeLa): < 4.52

pIC50 [2]: 5.00 and 5.12
inhibition [3]: inactive
Structure (SMILES): CC(C)CCSc1nc(N2CCC[C@@H](CC(=O)O)C2)ccc1C(=O)NC1C2CC3CC1CC(O)(C3)C2 (stereo partly drawn)

pIC50 [2]: 5.79 and 5.85
inhibition [3]: inactive
Structure (SMILES): CC(C)CCSc1nc(N2C[C@@H]3[C@H](C2)[C@H]3C(=O)O)ccc1C(=O)NC1C2CC3CC1CC(O)(C3)C2 (stereo partly drawn)

pIC50 [1]: 5.07
pIC50 [2]: 5.89
Structure (SMILES): CC(C)CCOc1nc(N2CCC[C@@H](CC(=O)O)C2)ccc1C(=O)NC1C2CC3CC1CC(O)(C3)C2 (stereo partly drawn)
pIC50 (HeLa): < 4.52

pIC50 [2]: 5.64 and 5.66
inhibition [3]: inactive
Structure (SMILES): O=C(O)C[C@H]1CCN(c2ccc(C(=O)NC3C4CC5CC3CC(O)(C5)C4)c(SC3CCCCC3)n2)C1 (stereo partly drawn)

pIC50 [1]: 5.64
pIC50 [8]: 6.33
pIC50 [12]: < 4.30
inhibition [13]: 100%
pIC50 [14]: 8.05
pIC50 [15]: 5.72
inhibition [16]: Dose-dependent effect
pIC50 [2]: 6.57
pIC50 [17]: < 4.30
pIC50 [18]: < 4.30
Structure (SMILES): CC(C)CCOc1nc(N2C[C@@H]3[C@H](C2)[C@H]3C(=O)O)ccc1C(=O)NC1C2CC3CC1CC(O)(C3)C2 (stereo partly drawn)
Activity (Leukemic blast cell [4]): inactive
Activity (Leukemic blast cell [5]): Active
Activity [6]: Non-Toxic
Activity (Leukemic blast cell [7]): Active
pIC50 (HeLa): < 4.52
Activity (Leukemic blast cell [9]): inactive
Activity (Leukemic blast cell [10]): inactive
Activity (Leukemic blast cell [11]): Active
Activity (THP-1): Non-Toxic
Activity (Leukemic blast cell [19]): Active
Activity (Leukemic blast cell [20]): inactive
Activity (Leukemic blast cell [21]): Active

pIC50 [2]: 5.52 and 5.80
inhibition [3]: inactive
Structure (SMILES): O=C(NC1C2CC3CC1CC(O)(C3)C2)c1ccc(N2C[C@@H]3[C@H](C2)[C@H]3C(=O)O)nc1SC1CCCC1 (stereo partly drawn)

pIC50 [1]: 4.80
pIC50 [2]: 5.25
Structure (SMILES): O=C(O)C[C@@H]1CCCN(c2ccc(C(=O)NC3CCCCC3)c(OCc3ccccc3F)n2)C1
pIC50 (HeLa): < 4.52

pIC50 [2]: 4.59
Structure (SMILES): CC(C)COc1nc(N2CCC[C@@H](CC(=O)O)C2)ccc1C(=O)NC1CCCCC1

pIC50 [2]: 5.19
Structure (SMILES): CC(C)CCOc1nc(N2CCC[C@@H](CC(=O)O)C2)ccc1C(=O)NC1CCCCC1

pIC50 [2]: 5.64
Structure (SMILES): O=C(O)C[C@@H]1CCCN(c2ccc(C(=O)NC3C4CC5CC3CC(O)(C5)C4)c(OCc3ccccc3)n2)C1 (stereo partly drawn)

pIC50 [2]: 5.22
Structure (SMILES): CC(C)CCOc1nc(N2C[C@@H]3[C@H](C2)[C@H]3C(=O)O)ccc1C(=O)Nc1cccc(C(N)=O)c1

pIC50 [2]: 5.03
Structure (SMILES): CC(C)CCOc1nc(N2C[C@@H]3[C@H](C2)[C@H]3C(=O)O)ccc1C(=O)NCc1ccccc1

pIC50 [2]: 5.14
Structure (SMILES): CC1(C)CC(Oc2nc(N3CCC[C@@H](CC(=O)O)C3)ccc2C(=O)NC2CCCCC2)C1

pIC50 [2]: 5.64
Structure (SMILES): O=C(O)C[C@@H]1CCCN(c2ccc(C(=O)NC3C4CC5CC3CC(O)(C5)C4)c(OCc3ccccc3Cl)n2)C1 (stereo partly drawn)

pIC50 [2]: < 4.30
Structure (SMILES): COc1ccc(COc2nc(N3CCC[C@@H](CC(=O)O)C3)ccc2C(=O)NC2CCCCC2)cc1

pIC50 [2]: 4.77
Structure (SMILES): CC(C)CCOc1nc(N2C[C@@H]3[C@H](C2)[C@H]3C(=O)O)ccc1C(=O)N(C)C1CCCCC1

pIC50 [2]: 4.68
Structure (SMILES): CC(C)CCOc1nc(Nc2coc(C(=O)O)n2)ccc1C(=O)NC1C2CC3CC1CC(O)(C3)C2 (stereo not drawn)

pIC50 [2]: 4.92
Structure (SMILES): O=C(O)C[C@@H]1CCCN(c2ccc(C(=O)NC3CCCCC3)c(OC3CCCC3)n2)C1

pIC50 [2]: 4.92
Structure (SMILES): O=C(O)C[C@@H]1CCCN(c2ccc(C(=O)NC3CCCCC3)c(OC3CCCCC3)n2)C1

pIC50 [2]: 5.52
Structure (SMILES): CC(C)CCOc1nc(-c2ccc(C(=O)O)cc2)ccc1C(=O)NC1C2CC3CC1CC(O)(C3)C2 (stereo not drawn)

pIC50 [2]: 6.16
Structure (SMILES): Cc1ccccc1COc1nc(N2CCC[C@@H](CC(=O)O)C2)ccc1C(=O)NC1C2CC3CC1CC(O)(C3)C2 (stereo partly drawn)
